What was measured:
[1] = Inhibition of bacterial Metallo-beta-lactamase VIM-2 (unknown origin) assessed as substrate hydrolysis using meropenem as substrate by UV-visible spectrometry analysis; set-up: species or system Bacteria
In short: (§1)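 Purified MBL enzyme at 1–70 nM final, in 50 mM HEPES pH 7.5 at 30 °C with 0.5% DMSO. Reporter substrate 150 µM imipenem or meropenem; hydrolysis read at 300 nm. […] Ki measured when inhibition exceeded 75%, by competitive-model v0/vi vs [I] slope or Dixon plot. Some runs used 10 min enzyme–inhibitor preincubation. Triplicate.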

[2] = target: Hydroxyacylglutathione hydrolase, mitochondrial (Homo sapiens, UniProt Q16775); experiment: Inhibition of recombinant human Glyoxalase-2 assessed as reduction of substrate level using S-D-lactoylglutathione as substrate by spectrophotometric method
In short: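 Recombinant human glyoxalase II (5–25 nM) in 100 mM MOPS pH 7.2 at 25 °C. Substrate S-D-lactoylglutathione loss followed at 240 nm (ε 3.1 mM−1cm−1). Inhibitor in DMSO added to the substrate mix, and the reaction started with enzyme. Duplicate.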

[3] = Inhibition of bacterial Metallo-beta-lactamase VIM-4 (unknown origin) assessed as substrate hydrolysis using meropenem as substrate by UV-visible spectrometry analysis; set-up: species or system Bacteria; in short: as §1
[4] = Inhibition of bacterial Metallo-beta-lactamase IMP-1 (unknown origin) assessed as substrate hydrolysis using meropenem as substrate by UV-visible spectrometry analysis; set-up: species or system Bacteria; in short: as §1
HeLa = experiment: Cytotoxicity against human HeLa cells assessed as LDH release measured after 24 hrs by CytoTox96 nonradioactive assay; assay type: functional, cell-based
In short: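 HeLa cells (20,000/well) incubated 24 h at 37 °C, 5% CO2 in DMEM with 10% FBS, 4.5 mg/mL glucose and 2 mM L-glutamine, with compound up to 250 µM. LDH release measured. Medium-only control and Triton X-100 maximum-release control included. % cytotoxicity = 100 × sample/maximum release. IC50 taken as 50% cytotoxicity.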

[5] = Cytotoxicity against human PBMC cells assessed as cell viability measured after 24 hrs by flowcytometry method; assay type: toxicity, cell-based; conditions: pbmc
In short: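 PBMC from four individual donors were isolated by density centrifugation, frozen, thawed and resuspended at 1.10e6/mL in RPMI with 10% FBS. Compound added from 20 mM DMSO stock by serial dilution in RPMI; final concentrations 500–7.8 µM, in duplicate. After 24 h, live cells counted by flow cytometry using FSC/SSC gating. IC50 calculated for each donor.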

[6] = Inhibition of bacterial Metallo-beta-lactamase VIM-1 (unknown origin) assessed as substrate hydrolysis using meropenem as substrate by UV-visible spectrometry analysis; set-up: species or system Bacteria; in short: as §1
Klebsiella pneumoniae [7] = experiment: Synergistic antibacterial activity against Klebsiella pneumonia VA 416/02 clinical isolate strain producing Metallo-beta-lactamase VIM-4 assessed as meropenem MIC in presence of meropenem incubated for 24 hrs by broth microdilution method; conditions: VA 416/02, 24 h
[8] = Inhibition of bacterial New Delhi metallo-beta-lactamase 1 (unknown origin) assessed as substrate hydrolysis using meropenem as substrate by UV-visible spectrometry analysis; set-up: species or system Bacteria; in short: as §1
Klebsiella pneumoniae [9] = experiment: Synergistic antibacterial activity against Klebsiella pneumonia 7023 clinical isolate strain producing Metallo-beta-lactamase VIM-1 assessed as meropenem MIC in presence of meropenem incubated for 24 hrs by broth microdilution method; assay type: functional
In short: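 CLSI broth microdilution in Mueller-Hinton broth with 5 × 10^4 CFU/well. Meropenem two-fold serial dilutions tested with and without inhibitor fixed at 32 µg/mL, inhibitor added before antibiotic. DMSO ≤1%. […] Growth controls included. Triplicate.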

## S=c1[nH]nc(-c2ccccc2)n1CCSCc1ccccc1
[1]
  Ki: 0.24 µM
[2]
  IC50: 52 µM
[3]
  Ki: 0.31 µM
[4]
  Ki: 19.6 µM
HeLa
  IC50: 152 µM
[5]
  IC50: Non-Toxic
[6]
  Ki: 0.21 µM
Klebsiella pneumoniae [7]
  MIC: 4 µg/mL
[8]
  Ki: 22.3 µM
Klebsiella pneumoniae [9]
  MIC: 2 µg/mL
